Reference: ChEMBL document CHEMBL4261600 (Eur J Med Chem, 2018)

What was measured:
[1] = molecular target: Calcium/calmodulin-dependent protein kinase type IV (Homo sapiens) (UniProt Q16566); assay: Binding affinity to wild-type human partial length CAMK4 (A22 to A322 residues) expressed in bacterial expression system assessed as remaining unbound target protein level at 1000 nM by Kinomescan method relative to control
How it was run: (§1)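 Profiled in a KINOMEscan binding panel with the inhibitor at a single concentration of 1 μM. Binding to each kinase was read out as percent of control, relative to a DMSO control. Strong binders were defined as those with a percent control value below 1.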

[2] = molecular target: Myosin light chain kinase (Homo sapiens) (UniProt Q32MK0); assay: Binding affinity to wild-type human partial length MLCK (D488 to K800 residues) expressed in bacterial expression system assessed as remaining unbound target protein level at 1000 nM by Kinomescan method relative to control
[3] = test system: Epidermal growth factor receptor (Homo sapiens), P00533 [L861Q]; assay: Binding affinity to human partial length EGFR L861Q mutant (R669 to V1011 residues) expressed in bacterial expression system assessed as remaining unbound target protein level at 1000 nM by Kinomescan method relative to control
How it was run: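 KINOMEscan competition-binding profiling across the panel of 468 kinases and mutants, with inhibitor tested at 1 μM. Binding is expressed as percent of control, with DMSO as the reference control.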

[4] = Cmax in mouse at 10 mg/kg, po by LC-MS/MS analysis; format: ADME, organism-based; set-up: dose 10 mg/kg, route oral; settings: in vivo
[5] = molecular target: Serine/threonine-protein kinase MARK1 (Homo sapiens) (UniProt Q9P0L2); assay: Binding affinity to wild-type human partial length MARK1 (Q30 to T341 residues) expressed in bacterial expression system assessed as remaining unbound target protein level at 1000 nM by Kinomescan method relative to control
How it was run: (§2)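 KINOMEscan binding panel of 468 kinases/mutants. Inhibitor was tested at a single concentration of 1 μM. Binding is reported as percent of control, defined relative to a DMSO control.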

[6] = Tmax in Sprague-Dawley rat at 20 mg/kg, po by LC-MS/MS analysis; format: ADME, organism-based; settings: in vivo
[7] = molecular target: Dual specificity protein kinase CLK4 (Homo sapiens) (UniProt Q9HAZ1); assay: Binding affinity to wild-type human partial length CLK4 (R135 to K481 residues) expressed in bacterial expression system assessed as remaining unbound target protein level at 1000 nM by Kinomescan method relative to control
How it was run: (§3)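 KINOMEscan competition binding profile across a panel of 468 kinases and mutants, with the inhibitor tested at a single concentration of 1 μM. Binding is reported as percent of control, meaning signal relative to a DMSO control.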

[8] = molecular target: Ribosomal protein S6 kinase alpha-5 (Homo sapiens) (UniProt O75582); assay: Binding affinity to wild-type human partial length N-terminal RPS6KA5 kinase domain 1 expressed in bacterial expression system assessed as remaining unbound target protein level at 1000 nM by Kinomescan method relative to control
[9] = molecular target: Activin receptor type-2B (Homo sapiens) (UniProt Q13705); assay: Binding affinity to wild-type human ACVR2B (H169 to D504 residues) expressed in bacterial expression system assessed as remaining unbound target protein level at 1000 nM by Kinomescan method relative to control
How it was run: (§4)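 Single-point competition binding screen across a panel of 468 kinases and mutants, with the inhibitor at 1 μM. Binding is read out as percent of a DMSO control, and targets below 1 percent control were classed as strong binders.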

[10] = molecular target: Serine/threonine-protein kinase 17B (Homo sapiens) (UniProt O94768); assay: Binding affinity to wild-type human full length DRAK2 (M1 to C372 residues) expressed in bacterial expression system assessed as remaining unbound target protein level at 1000 nM by Kinomescan method relative to control; how it was run: as §4
Serine/threonine-protein kinase 17B (Homo sapiens), sequence (O94768 whole entry, the tested form may be a part): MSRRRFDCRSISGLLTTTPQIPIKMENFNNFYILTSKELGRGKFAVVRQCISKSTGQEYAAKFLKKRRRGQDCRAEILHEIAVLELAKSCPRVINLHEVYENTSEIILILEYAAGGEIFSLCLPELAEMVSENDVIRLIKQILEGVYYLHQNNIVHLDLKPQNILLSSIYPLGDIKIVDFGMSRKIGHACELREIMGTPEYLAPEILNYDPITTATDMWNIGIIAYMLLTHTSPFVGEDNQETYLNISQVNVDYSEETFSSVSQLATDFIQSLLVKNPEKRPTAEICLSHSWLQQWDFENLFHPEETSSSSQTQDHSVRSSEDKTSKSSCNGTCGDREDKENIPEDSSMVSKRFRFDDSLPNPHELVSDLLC

[11] = molecular target: Dual specificity protein kinase TTK (Homo sapiens) (UniProt P33981); assay: Binding affinity to wild-type human partial length TTK (N505 to V798 residues) expressed in bacterial expression system assessed as remaining unbound target protein level at 1000 nM by Kinomescan method relative to control
[12] = molecular target: Bone morphogenetic protein receptor type-2 (Homo sapiens) (UniProt Q13873); assay: Binding affinity to wild-type human partial length BMPR2 (R179 to Q526 residues) expressed in mammalian expression system assessed as remaining unbound target protein level at 1000 nM by Kinomescan method relative to control; how it was run: as §1
[13] = molecular target: Ribosomal protein S6 kinase alpha-3 (Homo sapiens) (UniProt P51812); assay: Binding affinity to wild-type human partial length N-terminal RSK2 kinase domain 1 (M1 to D394 residues) expressed in mammalian expression system assessed as remaining unbound target protein level at 1000 nM by Kinomescan method relative to control
Ribosomal protein S6 kinase alpha-3 (Homo sapiens), sequence (P51812 whole entry, the tested form may be a part): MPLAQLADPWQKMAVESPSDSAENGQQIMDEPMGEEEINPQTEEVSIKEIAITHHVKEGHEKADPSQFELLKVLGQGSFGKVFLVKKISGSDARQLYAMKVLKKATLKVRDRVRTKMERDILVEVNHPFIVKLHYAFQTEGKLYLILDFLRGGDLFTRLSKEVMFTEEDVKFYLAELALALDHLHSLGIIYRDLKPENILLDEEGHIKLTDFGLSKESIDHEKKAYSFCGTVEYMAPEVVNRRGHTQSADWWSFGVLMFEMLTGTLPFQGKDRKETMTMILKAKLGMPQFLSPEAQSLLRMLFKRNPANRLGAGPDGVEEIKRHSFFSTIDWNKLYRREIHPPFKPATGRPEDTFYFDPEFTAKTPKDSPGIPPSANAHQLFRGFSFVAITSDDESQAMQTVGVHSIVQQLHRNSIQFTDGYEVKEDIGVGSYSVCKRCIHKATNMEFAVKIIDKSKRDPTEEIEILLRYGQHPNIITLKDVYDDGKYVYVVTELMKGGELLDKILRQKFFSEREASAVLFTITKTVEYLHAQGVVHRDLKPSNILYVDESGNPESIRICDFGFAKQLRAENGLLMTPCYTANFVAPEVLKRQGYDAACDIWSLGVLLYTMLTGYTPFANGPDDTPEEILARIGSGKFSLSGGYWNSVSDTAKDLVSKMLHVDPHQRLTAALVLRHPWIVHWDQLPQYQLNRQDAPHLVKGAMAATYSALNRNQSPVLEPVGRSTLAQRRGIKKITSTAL

[14] = molecular target: Death-associated protein kinase 1 (Homo sapiens) (UniProt P53355); assay: Binding affinity to wild-type human partial length DAPK1 (M1 to F296 residues) expressed in bacterial expression system assessed as remaining unbound target protein level at 1000 nM by Kinomescan method relative to control; how it was run: as §3
Death-associated protein kinase 1 (Homo sapiens), sequence (P53355 whole entry, looked up, the tested form may be a part): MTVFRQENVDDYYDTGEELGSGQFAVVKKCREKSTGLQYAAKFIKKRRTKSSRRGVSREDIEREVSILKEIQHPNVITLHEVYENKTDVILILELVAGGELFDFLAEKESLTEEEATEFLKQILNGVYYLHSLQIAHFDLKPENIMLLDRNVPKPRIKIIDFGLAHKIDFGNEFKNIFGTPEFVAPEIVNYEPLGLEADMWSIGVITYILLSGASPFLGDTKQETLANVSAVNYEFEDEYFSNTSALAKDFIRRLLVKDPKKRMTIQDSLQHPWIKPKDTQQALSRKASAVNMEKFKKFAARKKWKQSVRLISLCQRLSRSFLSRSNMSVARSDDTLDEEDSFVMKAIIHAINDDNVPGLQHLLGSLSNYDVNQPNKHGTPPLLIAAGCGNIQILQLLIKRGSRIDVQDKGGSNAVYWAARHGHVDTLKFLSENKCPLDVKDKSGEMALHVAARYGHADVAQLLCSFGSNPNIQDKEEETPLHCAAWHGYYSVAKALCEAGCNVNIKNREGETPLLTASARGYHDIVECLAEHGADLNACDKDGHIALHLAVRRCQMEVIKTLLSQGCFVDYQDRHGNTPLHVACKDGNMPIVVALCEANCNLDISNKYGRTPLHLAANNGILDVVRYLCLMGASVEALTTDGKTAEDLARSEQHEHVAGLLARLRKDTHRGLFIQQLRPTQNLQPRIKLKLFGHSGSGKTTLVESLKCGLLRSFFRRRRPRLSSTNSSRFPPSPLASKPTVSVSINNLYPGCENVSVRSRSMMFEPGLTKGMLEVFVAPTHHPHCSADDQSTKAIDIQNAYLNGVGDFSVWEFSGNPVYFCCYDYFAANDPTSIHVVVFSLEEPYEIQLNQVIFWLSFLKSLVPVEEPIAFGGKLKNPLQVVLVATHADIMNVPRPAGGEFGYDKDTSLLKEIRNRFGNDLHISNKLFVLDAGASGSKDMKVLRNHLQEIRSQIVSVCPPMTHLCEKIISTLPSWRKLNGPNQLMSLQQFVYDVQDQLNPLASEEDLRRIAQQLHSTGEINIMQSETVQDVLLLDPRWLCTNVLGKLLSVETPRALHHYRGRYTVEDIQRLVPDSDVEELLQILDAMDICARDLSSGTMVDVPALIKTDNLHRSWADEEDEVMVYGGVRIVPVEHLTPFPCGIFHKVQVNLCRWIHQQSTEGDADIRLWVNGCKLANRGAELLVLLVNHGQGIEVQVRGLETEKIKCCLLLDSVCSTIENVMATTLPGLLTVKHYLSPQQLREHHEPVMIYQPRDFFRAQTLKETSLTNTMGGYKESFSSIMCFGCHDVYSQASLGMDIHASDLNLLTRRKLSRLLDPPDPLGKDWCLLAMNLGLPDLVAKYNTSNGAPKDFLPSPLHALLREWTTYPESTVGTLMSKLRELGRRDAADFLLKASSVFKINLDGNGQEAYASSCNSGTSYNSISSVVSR

[15] = Tmax in beagle dog at 10 mg/kg, po by LC-MS/MS analysis; format: ADME, organism-based, Canis lupus familiaris; settings: in vivo
[16] = molecular target: Serine/threonine-protein kinase 3 (Homo sapiens) (UniProt Q13188); assay: Binding affinity to wild-type human partial length MST2 (D17 to E318 residues) expressed in bacterial expression system assessed as remaining unbound target protein level at 1000 nM by Kinomescan method relative to control; how it was run: as §2
Serine/threonine-protein kinase 3 (Homo sapiens), sequence (Q13188 whole entry, the tested form may be a part): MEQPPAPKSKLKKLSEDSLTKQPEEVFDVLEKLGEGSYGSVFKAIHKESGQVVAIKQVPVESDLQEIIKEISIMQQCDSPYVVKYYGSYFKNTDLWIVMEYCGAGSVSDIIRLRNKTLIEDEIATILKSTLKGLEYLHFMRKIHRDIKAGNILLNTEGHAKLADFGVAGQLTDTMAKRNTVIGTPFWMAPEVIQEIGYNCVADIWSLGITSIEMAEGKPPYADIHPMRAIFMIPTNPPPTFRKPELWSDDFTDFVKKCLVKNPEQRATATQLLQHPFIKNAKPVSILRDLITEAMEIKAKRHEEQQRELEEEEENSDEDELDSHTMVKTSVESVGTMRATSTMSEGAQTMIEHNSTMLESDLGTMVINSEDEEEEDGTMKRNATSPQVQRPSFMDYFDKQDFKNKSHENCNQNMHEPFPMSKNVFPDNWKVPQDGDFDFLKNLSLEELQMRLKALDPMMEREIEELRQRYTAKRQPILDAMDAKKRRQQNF

[17] = molecular target: Activated CDC42 kinase 1 (Homo sapiens) (UniProt Q07912); assay: Binding affinity to wild-type human partial length TNK2 (S159 to D474 residues) expressed in bacterial expression system assessed as remaining unbound target protein level at 1000 nM by Kinomescan method relative to control
[18] = molecular target: AP2-associated protein kinase 1 (Homo sapiens) (UniProt Q2M2I8); assay: Binding affinity to human wild-type AAK1 (G25 to L333 residues) expressed in bacterial expression system assessed as remaining unbound target protein level at 1000 nM by Kinomescan method relative to control
AP2-associated protein kinase 1 (Homo sapiens), sequence (Q2M2I8 whole entry, looked up, the tested form may be a part): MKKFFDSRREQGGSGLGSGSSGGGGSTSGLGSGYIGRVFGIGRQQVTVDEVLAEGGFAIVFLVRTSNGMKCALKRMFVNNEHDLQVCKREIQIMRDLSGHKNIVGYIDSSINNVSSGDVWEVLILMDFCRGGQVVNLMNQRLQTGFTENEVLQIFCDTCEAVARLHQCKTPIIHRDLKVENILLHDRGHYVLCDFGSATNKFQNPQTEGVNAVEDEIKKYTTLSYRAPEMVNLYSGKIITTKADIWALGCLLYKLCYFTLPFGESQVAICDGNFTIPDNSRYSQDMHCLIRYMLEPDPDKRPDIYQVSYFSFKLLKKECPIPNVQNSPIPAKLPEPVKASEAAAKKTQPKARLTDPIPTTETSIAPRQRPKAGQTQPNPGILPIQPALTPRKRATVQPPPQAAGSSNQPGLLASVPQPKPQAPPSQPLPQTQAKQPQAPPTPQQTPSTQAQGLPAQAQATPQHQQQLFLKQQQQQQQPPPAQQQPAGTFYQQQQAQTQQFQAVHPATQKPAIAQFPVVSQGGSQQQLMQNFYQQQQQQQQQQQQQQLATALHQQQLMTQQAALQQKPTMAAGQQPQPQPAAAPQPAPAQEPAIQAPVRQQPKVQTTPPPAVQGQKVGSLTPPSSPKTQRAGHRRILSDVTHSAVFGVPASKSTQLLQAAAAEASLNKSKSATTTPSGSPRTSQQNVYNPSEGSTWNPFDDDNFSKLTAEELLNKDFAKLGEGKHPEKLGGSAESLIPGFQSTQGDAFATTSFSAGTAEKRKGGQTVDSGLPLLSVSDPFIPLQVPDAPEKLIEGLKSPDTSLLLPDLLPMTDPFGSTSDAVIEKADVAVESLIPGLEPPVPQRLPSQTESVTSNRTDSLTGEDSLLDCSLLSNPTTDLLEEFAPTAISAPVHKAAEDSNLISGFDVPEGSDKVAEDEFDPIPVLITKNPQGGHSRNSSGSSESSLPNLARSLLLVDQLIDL
How it was run: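 KINOMEscan competitive binding profile at 1 μM inhibitor. Remaining target binding reported as percent of DMSO control.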

[19] = molecular target: Dual specificity tyrosine-phosphorylation-regulated kinase 1A (Homo sapiens) (UniProt Q13627); assay: Binding affinity to wild-type human partial length DYRK1A (H129 to S509 residues) expressed in mammalian expression system assessed as remaining unbound target protein level at 1000 nM by Kinomescan method relative to control; how it was run: as §2
[20] = molecular target: Wee1-like protein kinase (Homo sapiens) (UniProt P30291); assay: Binding affinity to wild-type human partial length WEE1 (M291 to K575 residues) expressed in bacterial expression system assessed as remaining unbound target protein level at 1000 nM by Kinomescan method relative to control
Wee1-like protein kinase (Homo sapiens), sequence (P30291 whole entry, looked up, the tested form may be a part): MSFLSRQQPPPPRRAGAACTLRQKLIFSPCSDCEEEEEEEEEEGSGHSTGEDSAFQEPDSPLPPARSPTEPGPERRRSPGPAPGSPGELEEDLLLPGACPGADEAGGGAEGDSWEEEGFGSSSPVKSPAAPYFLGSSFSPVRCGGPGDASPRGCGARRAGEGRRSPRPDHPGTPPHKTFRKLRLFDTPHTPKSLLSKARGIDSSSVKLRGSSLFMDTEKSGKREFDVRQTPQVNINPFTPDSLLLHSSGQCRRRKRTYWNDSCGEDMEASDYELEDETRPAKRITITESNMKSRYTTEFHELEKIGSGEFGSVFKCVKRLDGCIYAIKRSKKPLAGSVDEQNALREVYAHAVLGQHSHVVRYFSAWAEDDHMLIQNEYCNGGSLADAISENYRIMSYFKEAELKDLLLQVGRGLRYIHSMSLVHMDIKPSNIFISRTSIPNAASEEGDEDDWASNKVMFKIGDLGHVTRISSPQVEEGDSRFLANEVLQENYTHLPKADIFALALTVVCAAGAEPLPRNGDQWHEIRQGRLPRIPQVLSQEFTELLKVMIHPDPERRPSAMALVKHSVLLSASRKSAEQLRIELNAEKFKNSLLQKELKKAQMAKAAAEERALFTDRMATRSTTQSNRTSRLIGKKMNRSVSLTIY

Homo sapiens = species on record: Homo sapiens; assay: Selectivity ratio of IC50 for recombinant GST-tagged inactive state of human CDK16 (108 to end residues)/cyclin Y (2 to end residues) to IC50 for recombinant full length His-tagged human CDK9/CyclinT1
[21] = molecular target: Serine/threonine-protein kinase Sgk2 (Homo sapiens) (UniProt Q9HBY8); assay: Binding affinity to wild-type human partial length SGK2 (L54 to C427 residues) expressed in mammalian expression system assessed as remaining unbound target protein level at 1000 nM by Kinomescan method relative to control
Serine/threonine-protein kinase Sgk2 (Homo sapiens), sequence (Q9HBY8 whole entry, the tested form may be a part): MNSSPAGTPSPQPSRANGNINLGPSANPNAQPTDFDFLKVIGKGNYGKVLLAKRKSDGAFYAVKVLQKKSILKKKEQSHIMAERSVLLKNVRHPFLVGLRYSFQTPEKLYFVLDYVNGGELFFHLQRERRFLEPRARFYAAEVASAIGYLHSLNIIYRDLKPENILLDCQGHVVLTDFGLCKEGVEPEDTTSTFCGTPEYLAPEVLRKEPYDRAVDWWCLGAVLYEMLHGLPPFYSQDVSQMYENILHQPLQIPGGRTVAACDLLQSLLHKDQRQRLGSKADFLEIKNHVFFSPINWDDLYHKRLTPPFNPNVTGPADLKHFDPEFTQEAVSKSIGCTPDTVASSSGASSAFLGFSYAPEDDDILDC

## COCCN[C@H]1CC[C@H](Nc2cc(-c3csc(NCC4(C#N)CCOCC4)n3)c(Cl)cn2)CC1
[1]
  Activity: 100%
[2]
  Activity: 100%
[3]
  Activity: 76%
[4]
  Cmax: 116 ng/mL
[5]
  Activity: 91%
[6]
  Tmax: 3.33 h
[7]
  Activity: 9.2%
[8]
  Activity: 100%
[9]
  Activity: 98%
[10]
  Activity: 89%
[11]
  Activity: 86%
[12]
  Activity: 100%
[13]
  Activity: 100%
[14]
  Activity: 80%
[15]
  Tmax: 1.33 h
[16]
  Activity: 69%
[17]
  Activity: 95%
[18]
  Activity: 99%
[19]
  Activity: 0.3%
[20]
  Activity: 94%
Homo sapiens
  Ratio IC50: 300
[21]
  Activity: 89%
